# Assay results reported in ChEMBL document CHEMBL2177011, “Discovery, synthesis, and biological evaluation of orally active pyrrolidone derivatives as novel inhibitors of p53-MDM2 protein-protein interaction” (J Med Chem, 2012).
# Experiments:
# [1] = molecular target: Tumour suppressor protein p53/Mdm4 (Homo sapiens, UniProt O15151); assay: (§1) Inhibition of p53-MDMX interaction after 1 hr by fluorescence polarization assay; assay type: protein assay
# [2] = molecular target: Tumour suppressor p53/oncoprotein Mdm2 (Homo sapiens, UniProt Q00987); assay: (§2) Inhibition of p53-MDM2 interaction after 1 hr by fluorescence polarization assay; assay type: protein assay
# Chain of Tumour suppressor p53/oncoprotein Mdm2 (Homo sapiens, UniProt Q00987) (P04637 whole entry): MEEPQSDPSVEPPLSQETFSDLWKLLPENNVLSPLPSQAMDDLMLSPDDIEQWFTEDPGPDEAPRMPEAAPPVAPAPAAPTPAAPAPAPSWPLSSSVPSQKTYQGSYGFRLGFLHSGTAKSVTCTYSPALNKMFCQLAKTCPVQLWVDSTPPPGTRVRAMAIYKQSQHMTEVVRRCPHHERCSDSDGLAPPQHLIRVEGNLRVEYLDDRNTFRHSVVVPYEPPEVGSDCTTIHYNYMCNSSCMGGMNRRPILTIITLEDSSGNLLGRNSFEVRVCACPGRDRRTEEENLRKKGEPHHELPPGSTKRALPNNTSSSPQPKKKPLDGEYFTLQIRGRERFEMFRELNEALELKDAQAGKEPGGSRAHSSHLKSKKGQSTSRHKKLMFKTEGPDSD
# Chain of Tumour suppressor p53/oncoprotein Mdm2 (Homo sapiens, UniProt Q00987) (Q00987 whole entry): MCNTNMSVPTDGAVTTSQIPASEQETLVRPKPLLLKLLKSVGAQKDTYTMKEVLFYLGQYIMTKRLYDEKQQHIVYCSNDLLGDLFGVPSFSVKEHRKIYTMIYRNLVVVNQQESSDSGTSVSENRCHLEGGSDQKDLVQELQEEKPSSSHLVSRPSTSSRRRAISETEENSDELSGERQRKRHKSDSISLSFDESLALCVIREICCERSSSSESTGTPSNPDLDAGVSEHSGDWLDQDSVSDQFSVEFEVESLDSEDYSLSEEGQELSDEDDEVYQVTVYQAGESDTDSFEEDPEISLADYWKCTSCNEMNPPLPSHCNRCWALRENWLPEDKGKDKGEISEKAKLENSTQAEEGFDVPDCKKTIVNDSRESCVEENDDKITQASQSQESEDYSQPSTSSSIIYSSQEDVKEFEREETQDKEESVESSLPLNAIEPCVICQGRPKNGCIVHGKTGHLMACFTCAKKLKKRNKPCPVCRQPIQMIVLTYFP
# [3] = test system: NCI-H1299; assay: Antiproliferative activity against p53 deficient human NCI-H1299 cells after 72 hrs by MTT assay; assay type: functional, cell-based; conditions: NCI-H1299, 72 h
# Procedure, shortened: (§3)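 Cells seeded at 5−6 × 10⁴ per well and cultured 24 h, then exposed in triplicate wells to a range of compound concentrations for 72 h, with 0.1% DMSO as control. MTT (5 mg/mL solution) was added for 4 h at 37 °C, formazan dissolved in DMSO, absorbance read at 570 nm. Drug-free wells served as blanks; IC50 calculated.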
# [4] = test system: A549; assay: Antiproliferative activity against human A549 cells expressing wild type p53 after 72 hrs by MTT assay; assay type: functional, cell-based; procedure, shortened: as §3
# [5] = test system: U2OS; assay: Antiproliferative activity against human U2OS cells expressing wild type p53 after 72 hrs by MTT assay; assay type: functional, cell-based; procedure, shortened: as §3
# [6] = test system: SAOS-2; assay: Antiproliferative activity against p53 deficient human Saos2 cells after 72 hrs by MTT assay; assay type: functional, cell-based; conditions: SAOS-2, 72 h; procedure, shortened: as §3
# [7] = molecular target: Tumour suppressor p53/oncoprotein Mdm2 (Homo sapiens, UniProt P04637+Q00987); assay: as §2; assay type: protein assay
# Chain of Tumour suppressor p53/oncoprotein Mdm2 (Homo sapiens, UniProt P04637+Q00987) (P04637 whole entry): as the sequence (P04637 whole entry) above
# Chain of Tumour suppressor p53/oncoprotein Mdm2 (Homo sapiens, UniProt P04637+Q00987) (Q00987 whole entry): as the sequence (Q00987 whole entry) above
# [8] = molecular target: Tumour suppressor protein p53/Mdm4 (Homo sapiens, UniProt P04637+O15151); assay: as §1; assay type: protein assay
# Chain of Tumour suppressor protein p53/Mdm4 (Homo sapiens, UniProt P04637+O15151) (P04637 whole entry): as the sequence (P04637 whole entry) above
# Chain of Tumour suppressor protein p53/Mdm4 (Homo sapiens, UniProt P04637+O15151) (O15151 whole entry): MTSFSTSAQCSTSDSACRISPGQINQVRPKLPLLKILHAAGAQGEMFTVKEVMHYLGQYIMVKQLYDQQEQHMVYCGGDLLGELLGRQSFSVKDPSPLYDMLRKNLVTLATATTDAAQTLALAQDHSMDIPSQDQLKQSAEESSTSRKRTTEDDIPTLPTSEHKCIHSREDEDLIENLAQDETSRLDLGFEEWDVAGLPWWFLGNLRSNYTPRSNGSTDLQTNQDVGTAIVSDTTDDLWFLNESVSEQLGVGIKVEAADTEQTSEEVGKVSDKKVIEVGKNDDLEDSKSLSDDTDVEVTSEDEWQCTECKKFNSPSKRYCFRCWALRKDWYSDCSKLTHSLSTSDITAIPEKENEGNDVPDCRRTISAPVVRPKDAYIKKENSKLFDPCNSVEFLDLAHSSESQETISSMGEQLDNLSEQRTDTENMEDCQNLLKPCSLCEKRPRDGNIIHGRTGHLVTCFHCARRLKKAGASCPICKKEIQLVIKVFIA
# [9] = test system: Mus musculus; assay: Toxicity in nude BALB/C mouse assessed as mortality at 200 mg/kg, po qd for 14 days; assay type: organism-based; parameters: dose 200 mg/kg, route oral; conditions: in vivo, 336 h
# Procedure, shortened: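 Male BALB/C nude mice (18−20 g) carried subcutaneous A549 implants in the right axilla. Dosing began once tumors reached 100−300 mm³, 13 days after implantation. Animals were randomized into groups of 6 per treatment and 10 controls, then given 200 mg/kg by gavage once daily for 14 consecutive days. Body weight was recorded every 4 days. Mice were sacrificed on day 29 or 33.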
# [10] = test system: A549; assay: Antitumor activity against human A549 cells expressing wild type p53 xenografted in nude BALB/C mouse assessed as inhibition of tumor growth at 200 mg/kg, po qd for 14 days; assay type: functional; conditions: A549, 336 h, read-out: TGI
# Procedure, shortened: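 Male BALB/C nude mice (18−20 g) had A549 cells implanted subcutaneously in the right axilla. Dosing started on day 13, when tumors reached 100−300 mm³. Mice were randomized (6 per treatment group, 10 controls) and dosed by gavage once daily for 14 days. Caliper tumor volume (TV = 1/2 × a × b²) was taken every 4 days; relative tumor volume was used. Mice were sacrificed on day 29 or 33.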
# [11] = Homo sapiens, A549, 72 h, read-out: IC50
# [12] = Homo sapiens, U2OS, 72 h, read-out: IC50
# Chain of Tumour suppressor protein p53/Mdm4 (Homo sapiens, UniProt O15151) (P04637 whole entry): as the sequence (P04637 whole entry) above
# Chain of Tumour suppressor protein p53/Mdm4 (Homo sapiens, UniProt O15151) (O15151 whole entry): as the sequence (O15151 whole entry) above
Ki [2] [µM],IC50 [3] [µM],"IC50 [4, 11] [µM]","IC50 [5, 12] [µM]",SMILES,IC50 [6] [µM],also measured
6.97,,,,CCCOC1=C(C(=O)c2ccccc2)C(c2ccc(Br)cc2)N(CCCn2ccnc2)C1=O (stereo not drawn),,Ki [1]: 9.32 µM
0.91,,,,O=C(C1=C(O)C(=O)N(CCCn2ccnc2)C1c1ccc(Br)cc1)c1ccc(Cl)cc1 (stereo not drawn),,
0.43,25.4,27.4,30,O=C(C1=C(Nc2ccc(F)cc2)C(=O)N(CCCn2ccnc2)C1c1ccc(Br)cc1)c1ccccc1 (stereo not drawn),32.7,
0.14,21.2,24.1,25.7,O=C(C1=C(Nc2ccccc2)C(=O)N(CCCn2ccnc2)C1c1ccc(Br)cc1)c1ccccc1 (stereo not drawn),24.4,
0.57,,,,O=C(C1=C(O)C(=O)N(Cc2cccnc2)C1c1ccc(Cl)cc1)c1ccccc1 (stereo not drawn),,
0.14,25.8,29.4,24.1,Cc1ccc(NC2=C(C(=O)c3ccccc3)C(c3ccc(Br)cc3)N(CCCn3ccnc3)C2=O)cc1 (stereo not drawn),31.9,
23.3,,,,O=C(C1=C(O)C(=O)N(CCCn2ccnc2)C1c1ccc(Cl)cc1)c1ccccc1 (stereo not drawn),,
,,,,O=C(C1=C(O)C(=O)N(CCCn2ccnc2)C1c1cccs1)c1ccccc1 (stereo not drawn),,Ki [7]: Not Active
39.4,,,,O=C(C1=C(O)C(=O)N(CCCn2ccnc2)C1c1ccc(Cl)cc1Cl)c1ccccc1 (stereo not drawn),,
,,,,O=C(C1=C(O)C(=O)N(CCCn2ccnc2)C1c1ccccn1)c1ccccc1 (stereo not drawn),,Ki [7]: Not Active
0.15,15.6,20.1,16.9,O=C(C1=C(Nc2ccccc2Br)C(=O)N(CCCn2ccnc2)C1c1ccc(Br)cc1)c1ccccc1 (stereo not drawn),19.6,
,,,,COc1ccc(C2C(C(=O)c3ccccc3)=C(O)C(=O)N2CCCn2ccnc2)cc1 (stereo not drawn),,Ki [7]: Not Active
0.35,19.9,20.2,26.2,CCOc1ccc(NC2=C(C(=O)c3ccccc3)C(c3ccc(Br)cc3)N(CCCn3ccnc3)C2=O)cc1 (stereo not drawn),30.9,
86,,,,O=C(CSc1nnc(-c2ccc(O)cc2)n1-c1ccccc1)Nc1ccccc1,,
0.29,20,73.1,,O=C(C1=C(O)C(=O)N(CCCn2ccnc2)C1c1ccc(Br)cc1)c1ccccc1 (stereo not drawn),31.6,Ki [8]: Not Active; IC50 ([5]; u2os): Not Active
1.37,,,,O=C(C1=C(O)C(=O)N(CCCn2ccnc2)C1c1ccc(Cl)cc1)c1ccc2c(c1)OCCO2 (stereo not drawn),,
0.69,28.9,35.2,21.9,CCOC1=C(C(=O)c2ccccc2)C(c2ccc(Br)cc2)N(CCCn2ccnc2)C1=O (stereo not drawn),31.7,Ki [1]: 38.9 µM
,,,,O=C(C1=C(O)C(=O)N(CCCn2ccnc2)C1c1ccc(Br)cc1)c1ccccc1Cl (stereo not drawn),,Ki [7]: Not Active
0.47,25.3,52.8,32.5,O=C(C1=C(NCc2ccccc2)C(=O)N(CCCn2ccnc2)C1c1ccc(Br)cc1)c1ccccc1 (stereo not drawn),31.6,

Ki [2] [µM],IC50 [3] [µM],"IC50 [4, 11] [µM]","IC50 [5, 12] [µM]",SMILES,IC50 [6] [µM],also measured
,,,,O=C(C1=C(O)C(=O)N(CCCn2ccnc2)C1c1cccnc1)c1ccccc1 (stereo not drawn),,Ki [7]: Not Active
0.12,11.5,20.8,11.5,O=C(C1=C(Nc2ccc(OC(F)(F)F)cc2)C(=O)N(CCCn2ccnc2)C1c1ccc(Br)cc1)c1ccccc1 (stereo not drawn),17.9,
0.19,19.2,22.2,13,O=C(C1=C(Nc2ccc(Br)cc2)C(=O)N(CCCn2ccnc2)C1c1ccc(Br)cc1)c1ccccc1 (stereo not drawn),23.8,
48.8,,,,COc1ccc(CCN2C(=O)C(O)=C(C(=O)c3cccs3)C2c2ccc(C)cc2)cc1 (stereo not drawn),,
1.76,,,,c1ccc(CN2CCN(Cc3ccccc3)C2c2cccnc2)cc1,,
0.49,19.9,31.2,22.4,O=C(C1=C(OC2CCCCC2)C(=O)N(CCCn2ccnc2)C1c1ccc(Br)cc1)c1ccccc1 (stereo not drawn),29.7,Ki [1]: 17.9 µM
,,,,O=C(C1=C(O)C(=O)N(CCCn2ccnc2)C1c1ccc(Cl)nc1)c1ccccc1 (stereo not drawn),,Ki [7]: Not Active
2.5,,,,COc1ccc(C(=O)C2=C(O)C(=O)N(c3nccs3)C2c2ccc(C)cc2)cc1 (stereo not drawn),,
,17,15.7,30.8,C[C@@H](NC1=C(C(=O)c2ccccc2)[C@H](c2ccc(Br)cc2)N(CCCn2ccnc2)C1=O)c1ccccc1,13.2,
0.91,,,,Cc1cc(C)cc(C2C(C(=O)c3ccccc3)=C(O)C(=O)N2CCCn2ccnc2)c1 (stereo not drawn),,
12,,,,O=C(C1=C(O)C(=O)N(CCc2ccccc2)C1c1ccc(Br)cc1)c1cccs1 (stereo not drawn),,
0.47,17.1,18.5,32.4,CCCCOC1=C(C(=O)c2ccccc2)C(c2ccc(Br)cc2)N(CCCn2ccnc2)C1=O (stereo not drawn),11.6,Ki [8]: Not Active
0.27,19.4,24.5,12,O=C(C1=C(Nc2ccc(I)cc2)C(=O)N(CCCn2ccnc2)C1c1ccc(Br)cc1)c1ccccc1 (stereo not drawn),23.4,
0.23,25,29.9,22.8,O=C(C1=C(Nc2ccc(Cl)cc2)C(=O)N(CCCn2ccnc2)C1c1ccc(Br)cc1)c1ccccc1 (stereo not drawn),24.8,
,,,,O=C(C1=C(O)C(=O)N(CCCn2ccnc2)C1c1ccc2ccccc2c1)c1ccccc1 (stereo not drawn),,Ki [7]: Not Active
1.46,,,,O=C(C1=C(O)C(=O)N(CCCn2ccnc2)C1c1ccc(Br)cc1)c1ccc(F)cc1 (stereo not drawn),,
0.81,,,,O=C(C1=C(O)C(=O)N(CCCn2ccnc2)C1c1ccc(C(F)(F)F)cc1)c1ccccc1 (stereo not drawn),,
0.83,,,,O=C(C1=C(O)C(=O)N(CCCn2ccnc2)C1c1cccc([N+](=O)[O-])c1)c1ccccc1 (stereo not drawn),,
0.7,,,,O=C(C1=C(O)C(=O)N(CCCn2ccnc2)C1c1ccc([N+](=O)[O-])cc1)c1ccccc1 (stereo not drawn),,

Ki [2] [µM],IC50 [3] [µM],"IC50 [4, 11] [µM]","IC50 [5, 12] [µM]",SMILES,IC50 [6] [µM],also measured
3.59,,,,O=C(C1=C(O)C(=O)N(CCCn2ccnc2)C1c1ccc(Br)cc1)c1ccc(I)cc1 (stereo not drawn),,
24.9,,,,O=C(C1=C(O)C(=O)N(CCCn2ccnc2)C1c1ccc(Br)cc1)c1ccc(Br)cc1 (stereo not drawn),,
0.048,168,,149,NC1=C(C(=O)c2ccccc2)C(c2ccc(Br)cc2)N(CCCn2ccnc2)C1=O (stereo not drawn),107,Ki [8]: Not Active; IC50 ([4]; a549): Not Active
0.15,11.5,15.8,11.9,O=C(C1=C(Nc2cccc(Br)c2)C(=O)N(CCCn2ccnc2)C1c1ccc(Br)cc1)c1ccccc1 (stereo not drawn),9.09,
2.54,,,,O=C(C1=C(O)C(=O)N(CCCn2ccnc2)C1c1ccc(Br)cc1)c1ccc([N+](=O)[O-])cc1 (stereo not drawn),,
0.43,,,,O=C(C1=C(O)C(=O)N(CCCn2ccnc2)C1c1ccccc1Br)c1ccccc1 (stereo not drawn),,
1.34,,,,COCCOC1=C(C(=O)c2ccccc2)C(c2ccc(Br)cc2)N(CCCn2ccnc2)C1=O (stereo not drawn),,Ki [1]: 2.11 µM
2.13,,,,O=c1c2cnn(-c3ccccc3)c2nc(Cc2ccccc2)n1Cc1ccccc1,,
0.88,,,,O=C(C1=C(O)C(=O)N(CCCn2ccnc2)C1c1ccc(F)cc1)c1ccccc1 (stereo not drawn),,
15.3,,,,O=C(C1=C(O)C(=O)N(CCCn2ccnc2)C1c1ccc(Br)cc1)c1ccccc1[N+](=O)[O-] (stereo not drawn),,
,,,,O=C(C1=C(O)C(=O)N(CCCn2ccnc2)C1c1ccco1)c1ccccc1 (stereo not drawn),,Ki [7]: Not Active
,,,,O=C(C1=C(O)C(=O)N(CCCn2ccnc2)C1c1ccsc1)c1ccccc1 (stereo not drawn),,Ki [7]: Not Active
0.34,10.3,7.29,9.14,CCCCCOC1=C(C(=O)c2ccccc2)C(c2ccc(Br)cc2)N(CCCn2ccnc2)C1=O (stereo not drawn),9.99,Ki [8]: Not Active
,,,,O=C(C1=C(O)C(=O)N(CCCn2ccnc2)C1c1ccccc1O)c1ccccc1 (stereo not drawn),,Ki [7]: Not Active
10.9,,,,CC(C)(C)c1ccc(C2C(C(=O)c3ccccc3)=C(O)C(=O)N2CCCn2ccnc2)cc1 (stereo not drawn),,
0.78,,,,Cc1ccc(C2C(C(=O)c3ccccc3)=C(O)C(=O)N2CCCn2ccnc2)cc1 (stereo not drawn),,
2.07,,,,O=C(C1=C(OCc2ccccc2)C(=O)N(CCCn2ccnc2)C1c1ccc(Br)cc1)c1ccccc1 (stereo not drawn),,Ki [8]: Not Active
10.7,,,,Cc1ccc(C2C(C(=O)c3ccccc3)=C(O)C(=O)N2CCCn2ccnc2)c(C)c1 (stereo not drawn),,
,,,,O=C(C1=C(O)C(=O)N(CCCn2ccnc2)C1c1cccc(O)c1)c1ccccc1 (stereo not drawn),,Ki [7]: Not Active

SMILES,Ki [2] [µM],IC50 [3] [µM],"IC50 [4, 11] [µM]","IC50 [5, 12] [µM]",IC50 [6] [µM],also measured
CC(C)OC1=C(C(=O)c2ccccc2)C(c2ccc(Br)cc2)N(CCCn2ccnc2)C1=O (stereo not drawn),,18.9,8.72,24.8,23,Activity [9]: Non-toxic; inhibition in vivo at 200 mg/kg [10]: 40%
